# UCH37 inh: inhibitors of human deubiquitinating enzyme UCH37; Q9Y5K5; purified proteasome/UCH37, Ub-AMC cleavage fluorescence; inhibition, % (no concentration beside the values); 330,000 compounds, 0.33% hits; AID 588478;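 active = mean inhibition over replicate wells above about 20%, limit read from the data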;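 note: 0% = compound-free wells with enzyme and 100% = wells lacking proteasome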
# Target sequence (Q9Y5K5 whole entry, looked up): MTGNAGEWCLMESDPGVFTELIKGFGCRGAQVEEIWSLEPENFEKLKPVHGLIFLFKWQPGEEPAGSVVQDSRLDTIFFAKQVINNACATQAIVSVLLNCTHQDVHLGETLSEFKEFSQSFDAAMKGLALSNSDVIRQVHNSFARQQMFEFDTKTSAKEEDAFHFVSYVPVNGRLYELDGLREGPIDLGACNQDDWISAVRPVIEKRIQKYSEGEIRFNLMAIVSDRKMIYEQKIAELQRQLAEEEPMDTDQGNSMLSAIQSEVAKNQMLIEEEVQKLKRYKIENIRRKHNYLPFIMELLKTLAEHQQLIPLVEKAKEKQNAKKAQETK
#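 Material: Human UCH37 enzyme supplied as purified proteasome complex | Schedule: 30 min preincubation with enzyme, 25 min cleavage at room temperature | Detection: AMC fluorescence 355/460 nm | Measure: % inhibition of Ub-AMC cleavage fluorescence | Controls: Wells without proteasome as full block, compound-free enzyme plus substrate as uninhibited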
# CTSL1 counter: counter-screen for PFM18AAP inhibitors: inhibitors of F. hepatica cathepsin L1 | inhibition, % at 5.96 µM | 300,000 compounds, 0.49% hits | AID 1906 | recombinant F. hepatica cathepsin L1, Z-Leu-Arg-MCA fluorescence;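 active = inhibition above the mean of all tested compounds plus 3 SD, set per screening campaign, cut at about 17% in these data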;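 note: 0% = plate median of test compound wells and 100% = 1 µM Z-Phe-Ala-diazomethylketone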
# XBP1 UPR activ: adaptive UPR (XBP1) activation | CHO-XBP1 luciferase reporter, IRE1-XBP1 UPR activation, luminescence; percent of tunicamycin response, DMSO as zero | activation, % at 20 µM | 330,000 compounds, 0.33% hits | AID 463104;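 active = versus positive control, 20 µM dose yields 30% or more activation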;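 note: 100% = tunicamycin at 10 µg/mL and 0% = DMSO only wells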
#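 Material: CHO cell line with stable XBP1 luciferase reporter; schedule: 16-18 h cell attachment at 37 °C, then 6 h compound exposure; signal: glow luminescence from Steady-Glo reagent; medium: serum-containing F12 medium, 10% FBS; benchmarks: tunicamycin 10 µg/mL and vehicle-only wells; read-out: percent activation relative to tunicamycin reference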
# UPR CHOP act: activators of apoptotic arm of unfolded protein response (CHOP). CHO-CHOP luciferase reporter, UPR activation, luminescence; percent of tunicamycin response over DMSO baseline. activation, % at 10 µM. 330,000 compounds, 0.34% hits;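 active = at 10 µM dose, activation of 40% or more, normalized to positive control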;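 note: 100% = tunicamycin at 10 µg/mL and 0% = DMSO alone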
#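 Material: CHO-CHOP cells, stable luciferase reporter of PERK-eIF2a-CHOP signalling; quantity: 500 reporter cells seeded per well; buffer or medium: F12 medium containing 10% fetal bovine serum; compound: one dose, 10 µM in 0.5% DMSO; incubation: 6 h compound treatment, 37 °C; measured by: Steady-Glo luciferase luminescence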
# CHOP inhibitor: CHOP inhibition in unfolded protein response; CHO-K1 CHOP-promoter luciferase, tunicamycin-induced, 15-18 h; AID 2732; inhibition, % at 10 µM; 220,000 compounds, 3.8% hits;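 active = compounds that reduced the stress-induced luciferase reporter signal by more than about 70% of percent inhibition, limit read from the data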;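 note: 0% = tunicamycin plus vehicle and 100% = wells without tunicamycin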
# The depositor's hits bear a star; x = no result given. Shown is part of a subset that was picked to be rich in hits.
SMILES,UCH37 inh,CTSL1 counter,XBP1 UPR activ,UPR CHOP act,CHOP inhibitor
Cc1ccc(C=NNC(=O)C(C)Oc2ccccc2[N+](=O)[O-])s1 (stereo not drawn),6,x,x,x,x
CCC(=O)c1ccc(N2CCN(C(=O)c3ccccc3F)CC2)c(F)c1,3,-1,-1,-1,20
COc1ccc(-c2nc(NC(=O)c3n[nH]c(=O)c4ccccc34)sc2C)cc1,3,3,-1,3,100*
Cc1ccccc1OCCn1cc(/C=C(\C#N)C(=O)NCc2ccco2)c2ccccc21,-49,2,-5,-4,39
CCN1CC(=NS(=O)(=O)N=C2CN(CC)C(=O)N2CC)N(CC)C1=O,2,x,x,x,x
Cc1ccc(C2=NC(=O)/C(=C/c3cc(O)c(O)c(Br)c3)S2)cc1,8,x,2,1,72*
CC(=NOCC(=O)NN=Cc1ccc(C)cc1O)c1cccs1,-5,x,x,x,x
CC(C)=CC1C(C(=O)Nc2ccc(Br)cn2)C1(C)C (stereo not drawn),4,2,-4,2,76*
CCCCNCC1C(Oc2ccc(Cl)cc2)C(=O)N1c1ccccc1C (stereo not drawn),3,3,2,1,77*
Cc1ccc2nc(C)c(C(=O)NN=Cc3ccc(N4CCOCC4)cc3)cc2c1,-49,x,x,x,x
COC(=O)c1cc2occc2n1Cc1ccc(Cl)cc1,2,0,1,3,87*
COc1nc(-c2ccccc2)ccc1-c1noc(-c2ccco2)n1,-6,-2,0,8,11
CC1CCCC(=NNc2ccc(Cl)c(C(=O)O)c2)C1 (stereo not drawn),2,x,x,x,x
Cc1onc(-c2ccccc2Cl)c1C(=O)c1ccccc1,x,5,-2,0,1
C=CCN=C1NN=C(c2cc(C)n(CCOC)c2C)CS1,0,0,-7,-10,80*
COc1ccc(C=Nn2c(-c3ccccc3)n[nH]c2=S)cc1,4,x,x,x,x
CC(C)C(=O)c1cn(CC(=O)NCC2CCCO2)c2ccccc12 (stereo not drawn),1,2,-1,1,8
Cc1cc2ccccn2c1C(=O)c1ccc(N/N=C/c2ccc(C(=O)O)cc2)c([N+](=O)[O-])c1,x,x,x,x,103*
Cc1cccc2c1[nH]c1nc(N/N=C\c3ccco3)nnc12,x,3,1,5,85*
Cc1ccc(SC(C)C(=O)Nc2ccccc2-c2ccccc2)cc1 (stereo not drawn),3,-1,1,0,1
COC(=O)c1ccc2c(=O)n(Cc3ccc(C(=O)NC4CCCC4)cc3)c(=S)[nH]c2c1,2,-4,12,4,85*
Cc1ccc(C)c(S(=O)(=O)N2C(=S)NC(=O)C2C(C)C)c1 (stereo not drawn),3,17*,-6,1,9
CCOC(=O)C(CCCOc1ccc(C)cc1)C(=O)OCC,-1,1,0,-1,95*
Nc1ccc(C23CC4CC(CC(C4)C2)C3)cc1,0,-4,2,-1,75*
CC1(C)CC(=O)C(C2C3=C(CC(C)(C)CC3=O)Oc3ccc4ccccc4c32)C(=O)C1 (stereo not drawn),2,0,-1,2,77*
SMILES,UCH37 inh,CTSL1 counter,XBP1 UPR activ,UPR CHOP act,CHOP inhibitor
COc1ccc(N=Cc2c(O)[nH]c3ccccc23)cc1,6,3,2,2,14
O=C(c1cc2nc(-c3ccco3)cc(C(F)(F)F)n2n1)N1CCCCCC1,-56,3,-1,2,-3
C=CCn1c(C2CC2)n[nH]c1=S,1,-2,1,-1,12
Cc1[nH]c2ccccc2c1SCCN,1,1,-1,0,x
COC(=O)c1cc(S(=O)(=O)N2CCOCC2)c(Cl)cc1N1CCOCC1,6,1,-1,-3,-3
COc1ccc(C=NOCc2nc3c4c(ncn3n2)Oc2ccc3ccccc3c2C4c2ccccc2)cc1 (stereo not drawn),1,x,x,x,x
CCOC(=O)c1nnn(-c2nonc2N)c1CN(C)Cc1ccccc1,5,4,-2,0,81*
OC(COc1cccc2ccccc12)CN1CCN(c2ccccc2Cl)CC1 (stereo not drawn),x,0,x,x,76*
O=[N+]([O-])c1cccc(S(=O)(=O)NN=Cc2ccc3c(c2)OCO3)c1,5,x,x,x,x
CCOC(=O)c1sc(NC(=O)CSc2nc3c(cc2C#N)CCCCCC3)c(C#N)c1C,3,-4,3,1,72*
COc1cccc(C=NN2CCN(Cc3ccccc3)CC2)c1O,5,x,x,x,x
Cc1cc2ccccc2n1CCNC(=O)Cc1cccc2ccccc12,6,5,-6,-1,71*
Cc1cccc(NC(=S)N(CCc2nc3cc(C)c(C)cc3[nH]2)Cc2cccnc2)c1,4,3,4,2,80*
